Measurements taken from ChEMBL document CHEMBL4477237, “Structure-Based Design of β5c Selective Inhibitors of Human Constitutive Proteasomes” (J Med Chem, 2016).

What was measured:
[1] = molecular target: T1, Proteasome Macropain subunit MB1 (Homo sapiens, UniProt P28074); assay: (§1) Inhibition of catalytic activity of constitutive proteasome 20s subunit beta5 in human Raji cells incubated for 1 hr by BODIPY(TMR)-NC-005-VS probe based competitive activity based protein profiling assay; type: cell-based
T1 sequence (P28074 whole entry): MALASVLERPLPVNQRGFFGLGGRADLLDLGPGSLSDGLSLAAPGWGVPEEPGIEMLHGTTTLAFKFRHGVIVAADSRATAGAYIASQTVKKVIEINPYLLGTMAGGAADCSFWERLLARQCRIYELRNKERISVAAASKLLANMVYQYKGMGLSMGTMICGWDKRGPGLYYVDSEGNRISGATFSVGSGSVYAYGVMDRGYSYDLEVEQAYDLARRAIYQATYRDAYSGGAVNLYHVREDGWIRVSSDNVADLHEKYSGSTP

[2] = molecular target: T2, Proteasome Macropain subunit MB1 (Homo sapiens) (UniProt P28074); assay: Inhibition of catalytic activity of constitutive proteasome 20s subunit beta5 in human Raji cells assessed as residual activity at 0.01 uM incubated for 1 hr by BODIPY(TMR)-NC-005-VS probe based activity based protein profiling assay relative to control; type: cell-based
T2 sequence (whole entry): T1 sequence (P28074 whole entry)
How it was run: (§2)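 Initial screen in Raji cell extracts. Inhibitor at 0.01, 0.1, 1.0 and 10.0 µM final for 1 h at 37 °C, then ABP cocktail 1 h. In-gel fluorescence of β5c/β5i bands normalized to mock-treated extract, giving residual activity. Run once. IC50s from this screen feed the β5i/β5c ratio.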

Homo sapiens = species on record: Homo sapiens; assay: Selectivity ratio of IC50 for immunoproteasome 20s subunit beta5 in human Raji cells to IC50 for constitutive proteasome 20s subunit beta5 in human Raji cells; type: cell-based; how it was run: as §2
[3] = molecular target: Proteasome Macropain subunit (Homo sapiens) (UniProt P49721); assay: Inhibition of catalytic activity of constitutive proteasome 20s subunit beta2 in human Raji cells incubated for 1 hr by BODIPY(FL)-LU-112 probe based competitive activity based protein profiling assay; type: cell-based
[4] = molecular target: Proteasome subunit beta type-9 (β1i, LMP2) (Homo sapiens) (UniProt P28065); assay: Inhibition of catalytic activity of immunoproteasome 20s subunit beta1 in human Raji cells incubated for 1 hr by Cy5-NC-001 probe based competitive activity based protein profiling assay
[5] = molecular target: T3, Proteasome component C5 (Homo sapiens) (UniProt P20618); assay: Inhibition of catalytic activity of constitutive proteasome 20s subunit beta1 in human Raji cells incubated for 1 hr by Cy5-NC-001 probe based competitive activity based protein profiling assay; type: cell-based
T3 sequence (whole entry): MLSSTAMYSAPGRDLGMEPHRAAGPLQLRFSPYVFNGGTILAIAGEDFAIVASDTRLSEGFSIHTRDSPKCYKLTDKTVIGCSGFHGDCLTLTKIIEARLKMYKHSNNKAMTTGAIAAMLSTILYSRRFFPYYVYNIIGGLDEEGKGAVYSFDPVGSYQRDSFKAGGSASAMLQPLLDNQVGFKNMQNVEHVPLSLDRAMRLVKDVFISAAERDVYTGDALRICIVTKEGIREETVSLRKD

[6] = molecular target: T2, Proteasome Macropain subunit MB1 (Homo sapiens); assay: as §1; type: cell-based
[7] = molecular target: Proteasome subunit beta type-8 (β5i, LMP7) (Homo sapiens) (UniProt P28062); assay: Inhibition of catalytic activity of immunoproteasome 20s subunit beta5 in human Raji cells incubated for 1 hr by BODIPY(TMR)-NC-005-VS probe based competitive activity based protein profiling assay
[8] = molecular target: Proteasome subunit beta type-8 (β5i, LMP7) (Homo sapiens) (UniProt P28062); assay: Inhibition of catalytic activity of immunoproteasome 20s subunit beta5 in human Raji cells assessed as residual activity at 0.01 uM incubated for 1 hr by BODIPY(TMR)-NC-005-VS probe based competitive activity based protein profiling assay relative to control

Row | SMILES | IC50 [1] [nM] | Activity [2] [%] | Ratio IC50 (Homo sapiens) | other results
1 | CC(C)C[C@H](NC(=O)[C@H](Cc1ccccc1)NC(=O)[C@H](CC1CC2CCC1C2)NC(=O)[C@H](Cc1ccccc1)N=[N+]=[N-])C(=O)[C@@]1(C)CO1 (some centres undefined) | < 10 | 24 | > 3 | 
2 | CC1=C(C(=O)N[C@H](C)C(=O)N[C@@H](Cc2c[nH]c3ccccc23)C(=O)N[C@@H](CC2CCCCC2)C(=O)[C@@]2(C)CO2)Cc2ccccc21 | > 1000 |  |  | 
3 | CC(C)C[C@H](NC(=O)[C@H](Cc1ccccc1)NC(=O)[C@H](Cc1ccccc1)NC(=O)[C@H](Cc1ccccc1)N=[N+]=[N-])C(=O)[C@@]1(C)CO1 |  |  |  | pIC50(app) [3]: 7.18; pIC50(app) [4]: 6.91; pIC50(app) [5]: < 4
4 | CC(C)C[C@H](NC(=O)[C@H](Cc1ccccc1)NC(=O)[C@H](CC1CCCC2CCCCC21)NC(=O)[C@H](Cc1ccccc1)N=[N+]=[N-])C(=O)[C@@]1(C)CO1 (some centres undefined) | < 10 | 40 | > 1.5 | 
5 | CC(C)C[C@H](NC(=O)[C@H](Cc1ccccc1)NC(=O)[C@H](CCc1ccccc1)NC(=O)[C@H](Cc1ccccc1)N=[N+]=[N-])C(=O)[C@@]1(C)CO1 | 3 |  |  | pIC50(app) [6]: 8.53; pIC50(app) [3]: 7.22; pIC50(app) [4]: 6.79; pIC50(app) [7]: 8.29; pIC50(app) [5]: < 4
6 | CC(C)C[C@H](NC(=O)[C@H](Cc1ccccc1)NC(=O)[C@H](Cc1ccc2ccccc2c1)NC(=O)[C@H](Cc1ccccc1)N=[N+]=[N-])C(=O)[C@@]1(C)CO1 | < 10 | 14 |  | Activity [8]: 49%
7 | C[C@H](NC(=O)[C@H](Cc1ccccc1)NC(=O)[C@H](C[C@H]1CC[C@@H](c2ccccc2)CC1)NC(=O)[C@H](Cc1ccccc1)N=[N+]=[N-])C(=O)[C@@]1(C)CO1 | 71 |  | 165 | 
8 | CC(C)C[C@H](NC(=O)[C@H](Cc1ccccc1)NC(=O)[C@H](CCC1CCCCC1)NC(=O)[C@H](Cc1ccccc1)N=[N+]=[N-])C(=O)[C@@]1(C)CO1 | 36 |  | 1 | 
9 | CC(C)C[C@H](NC(=O)[C@H](Cc1ccccc1)NC(=O)[C@H](CC1CCC2CCCCC2C1)NC(=O)[C@H](Cc1ccccc1)N=[N+]=[N-])C(=O)[C@@]1(C)CO1 (some centres undefined) | < 10 | 36 | > 2.5 | 
10 | COc1ccc(C[C@H](NC(=O)[C@H](CC2CCCCC2)NC(=O)CN2CCOCC2)C(=O)N[C@@H](CC(C)C)C(=O)[C@@]2(C)CO2)cc1 | 119 |  | 2 | 
11 | CC(C)C[C@H](NC(=O)[C@H](Cc1ccccc1)NC(=O)[C@H](CC(C)(C)C)NC(=O)[C@H](Cc1ccccc1)N=[N+]=[N-])C(=O)[C@@]1(C)CO1 | 18 |  | 4 | 
12 | C[C@H](NC(=O)[C@H](Cc1ccccc1)NC(=O)[C@H](C[C@H]1CC[C@@H](C2CCCCC2)CC1)NC(=O)[C@H](Cc1ccccc1)N=[N+]=[N-])C(=O)[C@@]1(C)CO1 | 710 |  |  | 
13 | CC(C)C[C@H](NC(=O)[C@H](Cc1ccccc1)NC(=O)[C@H](Cc1cccc2ccccc12)NC(=O)[C@H](Cc1ccccc1)N=[N+]=[N-])C(=O)[C@@]1(C)CO1 | < 10 | 12 |  | Activity [8]: 28%
14 | CC(C)C[C@H](NC(=O)[C@H](Cc1ccccc1)NC(=O)[C@@H](NC(=O)[C@H](Cc1ccccc1)N=[N+]=[N-])c1ccccc1)C(=O)[C@@]1(C)CO1 | < 10 | 44 |  | Activity [8]: 56%
15 | C[C@H](NC(=O)[C@H](Cc1ccccc1)NC(=O)[C@H](CC1CCC(C2CCCCC2)CC1)NC(=O)CN1CCOCC1)C(=O)[C@@]1(C)CO1 (some centres undefined) | 1230 |  | > 8 | 
16 | CC(C)C[C@H](NC(=O)[C@H](Cc1ccccc1)NC(=O)[C@H](CC1CCCCC1)NC(=O)[C@H](Cc1ccccc1)N=[N+]=[N-])C(=O)[C@@]1(C)CO1 | < 10 |  | > 5 | 
17 | COc1ccc(C[C@H](NC(=O)[C@H](CC23CC4CC(CC(C4)C2)C3)NC(=O)CN2CCOCC2)C(=O)N[C@@H](C)C(=O)[C@@]2(C)CO2)cc1 | 853 |  | > 12 | 

Row | SMILES | IC50 [1] [nM] | Activity [2] [%] | Ratio IC50 (Homo sapiens) | other results
18 | COc1ccc(C[C@H](NC(=O)[C@H](Cc2cccc3ccccc23)NC(=O)CN2CCOCC2)C(=O)N[C@@H](CC(C)C)C(=O)[C@@]2(C)CO2)cc1 | < 10 | 30 |  | Activity [8]: 36%
19 | COc1ccc(C[C@H](NC(=O)[C@H](Cc2ccc(-c3ccccc3)cc2)NC(=O)CN2CCOCC2)C(=O)N[C@@H](CC(C)C)C(=O)[C@@]2(C)CO2)cc1 | < 10 | 23 |  | Activity [8]: 44%
20 | CC(C)C[C@H](NC(=O)[C@H](Cc1ccccc1)NC(=O)[C@H](Cc1c[nH]c2ccccc12)NC(=O)[C@H](Cc1ccccc1)N=[N+]=[N-])C(=O)[C@@]1(C)CO1 | < 10 | 16 |  | Activity [8]: 49%
21 | CC(C)C[C@H](NC(=O)[C@H](Cc1ccccc1)NC(=O)[C@H](CC1CCC(C)CC1)NC(=O)[C@H](Cc1ccccc1)N=[N+]=[N-])C(=O)[C@@]1(C)CO1 (some centres undefined) | 2 |  |  | pIC50(app) [6]: 8.7; pIC50(app) [3]: 7.34; pIC50(app) [4]: < 4; pIC50(app) [7]: 7.96; pIC50(app) [5]: < 4
22 | COc1ccc(C[C@H](NC(=O)[C@H](Cc2ccccc2)N=[N+]=[N-])C(=O)N[C@@H](Cc2ccccc2)C(=O)N[C@@H](CC(C)C)C(=O)[C@@]2(C)CO2)cc1 | 2.1 |  |  | pIC50(app) [6]: 8.68; pIC50(app) [3]: 6.95; pIC50(app) [4]: 6.88; pIC50(app) [7]: 8.11; pIC50(app) [5]: 6.75
23 | C[C@H](NC(=O)[C@H](Cc1ccccc1)NC(=O)[C@@H](NC(=O)[C@H](Cc1ccccc1)N=[N+]=[N-])[C@H](C)OC(C)(C)C)C(=O)[C@@]1(C)CO1 | > 10000 |  |  | 
24 | CC(C)C[C@H](NC(=O)[C@H](Cc1ccccc1)NC(=O)[C@H](CC1CCC(C2CCCCC2)CC1)NC(=O)[C@H](Cc1ccccc1)N=[N+]=[N-])C(=O)[C@@]1(C)CO1 (some centres undefined) | 17 to 19 |  |  | pIC50(app) [6]: 7.77; pIC50(app) [4]: < 4; pIC50(app) [7]: 6.36; pIC50(app) [5]: < 4
25 | C[C@H](NC(=O)[C@H](Cc1ccccc1)NC(=O)[C@H](CC1CCCCC1)NC(=O)[C@H](Cc1ccccc1)N=[N+]=[N-])C(=O)[C@@]1(C)CO1 | 57 |  | > 175 | 
26 | C[C@H](NC(=O)[C@H](Cc1ccccc1)NC(=O)[C@H](Cc1ccc(-c2ccccc2)cc1)NC(=O)[C@H](Cc1ccccc1)N=[N+]=[N-])C(=O)[C@@]1(C)CO1 | < 10 |  | > 13 | 
27 | COc1ccc(C[C@H](NC(=O)[C@H](CC23CC4CC(CC(C4)C2)C3)NC(=O)CN2CCOCC2)C(=O)N[C@@H](CC(C)C)C(=O)[C@@]2(C)CO2)cc1 | 853 |  | 1 | 
28 | CC(C)C[C@H](NC(=O)[C@H](Cc1ccccc1)NC(=O)[C@@H](NC(=O)[C@H](Cc1ccccc1)N=[N+]=[N-])C1CCCCC1)C(=O)[C@@]1(C)CO1 | 33 |  | 2 | 
29 | COc1ccc(C[C@H](NC(=O)[C@H](Cc2ccc3ccccc3c2)NC(=O)CN2CCOCC2)C(=O)N[C@@H](CC(C)C)C(=O)[C@@]2(C)CO2)cc1 | < 10 | 9 |  | Activity [8]: 23%
30 | Cc1ccc(C[C@H](NC(=O)[C@H](Cc2ccccc2)N=[N+]=[N-])C(=O)N[C@@H](Cc2ccccc2)C(=O)N[C@@H](CC(C)C)C(=O)[C@@]2(C)CO2)cc1 | < 10 | 6 |  | Activity [8]: 15%
31 | CC(C)C[C@H](NC(=O)[C@H](Cc1ccccc1)NC(=O)[C@H](Cc1ccc(-c2ccccc2)cc1)NC(=O)[C@H](Cc1ccccc1)N=[N+]=[N-])C(=O)[C@@]1(C)CO1 | < 10 | 9 |  | Activity [8]: 28%
32 | C[C@H](NC(=O)[C@H](Cc1ccccc1)NC(=O)[C@H](CC1CCC(C2CCCCC2)CC1)NC(=O)[C@H](Cc1ccccc1)N=[N+]=[N-])C(=O)[C@@]1(C)CO1 (some centres undefined) | 20 to 74.7 |  |  | pIC50(app) [6]: 7.13; pIC50(app) [4]: < 4; pIC50(app) [7]: 4.78; pIC50(app) [5]: < 4
33 | C[C@H](NC(=O)[C@H](Cc1ccccc1)NC(=O)[C@H](C[C@H]1CC[C@H](c2ccccc2)CC1)NC(=O)[C@H](Cc1ccccc1)N=[N+]=[N-])C(=O)[C@@]1(C)CO1 | 3.8 |  | 2250 | 
